Experimental data as given in ChEMBL document CHEMBL4184148 (Bioorg Med Chem Lett, 2017).

Assays:
[1] = biological target: Tyrosine-protein kinase ABL1 (Homo sapiens) (UniProt P00519); assay: Binding affinity to wild-type human non-phosphorylated ABL1 (S229 to K512 residues) expressed in HEK293 cells at 1 uM by Kinomescan method relative to control; assay type: cell-based
[2] = tested on: Tyrosine-protein kinase ABL1 (Homo sapiens), P00519 [F317L]; assay: Binding affinity to human non-phosphorylated ABL1 F317L mutant (S229 to K512 residues) expressed in HEK293 cells at 1 uM by Kinomescan method relative to control; assay type: cell-based
[3] = tested on: Tyrosine-protein kinase ABL1 (Homo sapiens), P00519 [H396P]; assay: Binding affinity to human non-phosphorylated ABL1 H396P mutant (S229 to K512 residues) expressed in HEK293 cells at 1 uM by Kinomescan method relative to control; assay type: cell-based
[4] = biological target: RAC-alpha serine/threonine-protein kinase (Homo sapiens) (UniProt P31749); assay: Binding affinity to wild-type human partial length AKT1 expressed in Escherichia coli BL21 at 1 uM by Kinomescan method relative to control
Chain of RAC-alpha serine/threonine-protein kinase (Homo sapiens) (P31749 whole entry): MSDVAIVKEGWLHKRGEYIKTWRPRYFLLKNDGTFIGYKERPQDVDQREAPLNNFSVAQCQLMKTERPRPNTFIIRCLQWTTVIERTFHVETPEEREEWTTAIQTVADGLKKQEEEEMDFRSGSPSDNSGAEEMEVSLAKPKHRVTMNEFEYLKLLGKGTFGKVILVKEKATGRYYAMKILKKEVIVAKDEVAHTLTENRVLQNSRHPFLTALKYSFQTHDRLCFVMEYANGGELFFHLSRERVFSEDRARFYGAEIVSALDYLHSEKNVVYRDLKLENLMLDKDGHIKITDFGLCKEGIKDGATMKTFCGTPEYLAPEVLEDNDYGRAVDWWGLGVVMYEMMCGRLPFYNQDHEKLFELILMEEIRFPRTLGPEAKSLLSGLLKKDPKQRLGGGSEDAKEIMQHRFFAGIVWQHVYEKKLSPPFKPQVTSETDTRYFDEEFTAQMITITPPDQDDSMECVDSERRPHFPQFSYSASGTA
In short: (§1)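 Kinome-wide competition binding panel run by an outside provider, with each compound tested at a single concentration. Activity is read against the kinase panel.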

[5] = tested on: ALK tyrosine kinase receptor (Homo sapiens), Q9UM73 [L1196M]; assay: Binding affinity to […] human partial length ALK L1196M mutant (I1088 to E1409 residues) expressed in HEK293 cells at 1 uM by Kinomescan method relative to control; assay type: cell-based
[6] = biological target: Cyclin-dependent kinase 4/cyclin D1 (Homo sapiens) (UniProt P11802+P24385); assay: Binding affinity to wild-type human full length CDK4/cyclinD1 (M1 to E303 residues) expressed in HEK293 cells at 1 uM by Kinomescan method relative to control; assay type: cell-based
[7] = biological target: Casein kinase I isoform gamma-2 (Homo sapiens) (UniProt P78368); assay: Binding affinity to wild-type human full length CSNK1G2 (M1 to K415 residues) expressed in Escherichia coli BL21 at 1 uM by Kinomescan method relative to control
Chain of Casein kinase I isoform gamma-2 (Homo sapiens) (P78368 whole entry, looked up, the tested form may be a part, canonical isoform): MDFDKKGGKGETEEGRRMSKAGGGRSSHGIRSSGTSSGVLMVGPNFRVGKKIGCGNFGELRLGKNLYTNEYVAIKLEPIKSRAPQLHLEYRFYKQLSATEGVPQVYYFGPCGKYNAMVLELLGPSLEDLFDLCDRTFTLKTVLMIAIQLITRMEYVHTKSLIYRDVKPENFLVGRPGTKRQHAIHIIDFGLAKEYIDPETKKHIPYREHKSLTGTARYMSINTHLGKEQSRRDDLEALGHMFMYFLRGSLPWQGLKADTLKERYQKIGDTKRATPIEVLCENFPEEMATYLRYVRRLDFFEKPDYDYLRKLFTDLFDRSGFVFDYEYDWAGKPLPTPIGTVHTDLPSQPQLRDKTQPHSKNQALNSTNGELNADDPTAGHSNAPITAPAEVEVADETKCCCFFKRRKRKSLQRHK
In short: (§2)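 Run as one kinome-wide competition binding panel with each compound at a single fixed concentration. Results were plotted as a kinome-wide selectivity map.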

[8] = biological target: Megakaryocyte-associated tyrosine-protein kinase (Homo sapiens) (UniProt P42679); assay: Binding affinity to wild-type human full length CTK (M43 to P508 residues) expressed in HEK293 cells at 1 uM by Kinomescan method relative to control; assay type: cell-based; in short: as §2
Chain of Megakaryocyte-associated tyrosine-protein kinase (Homo sapiens) (P42679 whole entry, the tested form may be a part): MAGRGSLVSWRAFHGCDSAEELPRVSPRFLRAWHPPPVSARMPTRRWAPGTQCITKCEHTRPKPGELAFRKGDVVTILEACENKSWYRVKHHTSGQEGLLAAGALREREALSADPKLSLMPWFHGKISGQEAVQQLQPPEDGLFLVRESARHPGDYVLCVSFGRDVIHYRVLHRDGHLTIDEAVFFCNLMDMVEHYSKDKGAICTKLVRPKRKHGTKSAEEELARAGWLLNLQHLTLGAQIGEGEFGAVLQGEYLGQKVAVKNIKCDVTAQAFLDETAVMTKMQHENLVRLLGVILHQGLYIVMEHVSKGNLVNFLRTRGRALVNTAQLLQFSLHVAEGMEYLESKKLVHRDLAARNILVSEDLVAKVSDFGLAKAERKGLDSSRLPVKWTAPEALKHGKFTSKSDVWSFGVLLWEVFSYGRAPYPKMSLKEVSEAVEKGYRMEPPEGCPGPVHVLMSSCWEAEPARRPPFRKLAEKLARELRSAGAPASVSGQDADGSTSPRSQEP

[9] = tested on: Epidermal growth factor receptor (Homo sapiens), P00533 [L861Q]; assay: Binding affinity to human partial length EGFR L861Q mutant (R669 to V1011 residues) expressed in Escherichia coli BL21 at 1 uM by Kinomescan method relative to control
[10] = biological target: Cyclin-G-associated kinase (Homo sapiens) (UniProt O14976); assay: Binding affinity to wild-type human partial length GAK (G13 to Y338 residues) expressed in Escherichia coli BL21 at 1 uM by Kinomescan method relative to control
[11] = biological target: Serine/threonine-protein kinase LATS2 (Homo sapiens) (UniProt Q9NRM7); assay: Binding affinity to wild-type human partial length LATS2 (Q641 to V1088 residues) expressed in HEK293 cells at 1 uM by Kinomescan method relative to control; assay type: cell-based
[12] = biological target: Tyrosine-protein kinase Mer (Homo sapiens) (UniProt Q12866); assay: Binding affinity to wild-type human partial length MERTK (R557 to L884 residues) expressed in Escherichia coli BL21 at 1 uM by Kinomescan method relative to control
[13] = biological target: Mitogen-activated protein kinase kinase kinase 10 (Homo sapiens) (UniProt Q02779); assay: Binding affinity to wild-type human partial length MLK2 (V52 to W380 residues) expressed in Escherichia coli BL21 at 1 uM by Kinomescan method relative to control
[14] = biological target: Serine/threonine-protein kinase 38 (Homo sapiens) (UniProt Q15208); assay: Binding affinity to wild-type human partial length NDR1 (N33 to E449 residues) expressed in HEK293 cells at 1 uM by Kinomescan method relative to control; assay type: cell-based
[15] = biological target: Serine/threonine-protein kinase 38-like (Homo sapiens) (UniProt Q9Y2H1); assay: Binding affinity to wild-type human partial length NDR2 (N34 to E447 residues) expressed in Escherichia coli BL21 at 1 uM by Kinomescan method relative to control
Chain of Serine/threonine-protein kinase 38-like (Homo sapiens) (Q9Y2H1 2-464 limits assumed): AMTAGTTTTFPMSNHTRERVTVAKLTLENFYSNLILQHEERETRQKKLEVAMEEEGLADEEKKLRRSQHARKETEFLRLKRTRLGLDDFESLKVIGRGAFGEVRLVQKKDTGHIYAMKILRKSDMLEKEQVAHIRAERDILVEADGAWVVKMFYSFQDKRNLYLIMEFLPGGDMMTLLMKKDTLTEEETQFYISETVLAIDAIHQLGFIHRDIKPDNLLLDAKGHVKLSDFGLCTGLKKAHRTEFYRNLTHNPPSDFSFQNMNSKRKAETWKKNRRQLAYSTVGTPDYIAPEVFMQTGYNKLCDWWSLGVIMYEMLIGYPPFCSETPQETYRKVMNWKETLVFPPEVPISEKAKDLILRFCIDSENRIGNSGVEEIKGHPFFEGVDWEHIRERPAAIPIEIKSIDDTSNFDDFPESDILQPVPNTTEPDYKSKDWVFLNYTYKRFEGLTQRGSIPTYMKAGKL

[16] = biological target: Phosphatidylinositol 5-phosphate 4-kinase type-2 gamma (Homo sapiens) (UniProt Q8TBX8); assay: Binding affinity to wild-type human partial length PIP5K2C (M1 to A421 residues) expressed in HEK293 cells at 1 uM by Kinomescan method relative to control; assay type: cell-based
[17] = biological target: Protein kinase C delta type (Homo sapiens) (UniProt Q05655); assay: Binding affinity to wild-type human partial length PRKCD (Q328 to D676 residues) expressed in Escherichia coli BL21 at 1 uM by Kinomescan method relative to control
[18] = biological target: Protein kinase C theta type (Homo sapiens) (UniProt Q04759); assay: Binding affinity to wild-type human partial length PRKCQ (L350 to S706 residues) expressed in Escherichia coli BL21 at 1 uM by Kinomescan method relative to control
Chain of Protein kinase C theta type (Homo sapiens) (Q04759 whole entry, looked up, the tested form may be a part): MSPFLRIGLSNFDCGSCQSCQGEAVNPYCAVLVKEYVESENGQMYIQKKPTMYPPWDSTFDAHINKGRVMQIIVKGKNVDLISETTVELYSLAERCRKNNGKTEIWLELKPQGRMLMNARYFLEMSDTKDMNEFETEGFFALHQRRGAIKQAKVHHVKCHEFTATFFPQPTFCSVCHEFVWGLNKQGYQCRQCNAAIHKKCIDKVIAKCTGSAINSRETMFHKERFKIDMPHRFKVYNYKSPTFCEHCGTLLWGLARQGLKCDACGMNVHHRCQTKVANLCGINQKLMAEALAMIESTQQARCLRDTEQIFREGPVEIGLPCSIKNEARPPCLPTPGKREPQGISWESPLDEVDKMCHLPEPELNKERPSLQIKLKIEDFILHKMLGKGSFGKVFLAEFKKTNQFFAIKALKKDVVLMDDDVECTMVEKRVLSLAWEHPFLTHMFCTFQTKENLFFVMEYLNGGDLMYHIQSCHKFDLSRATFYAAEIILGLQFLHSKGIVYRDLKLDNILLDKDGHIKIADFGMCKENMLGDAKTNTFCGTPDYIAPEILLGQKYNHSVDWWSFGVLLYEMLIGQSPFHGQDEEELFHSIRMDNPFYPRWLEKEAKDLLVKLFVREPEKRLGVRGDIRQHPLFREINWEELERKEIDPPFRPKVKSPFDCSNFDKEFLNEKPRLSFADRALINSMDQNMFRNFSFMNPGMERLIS

[19] = biological target: Serine/threonine-protein kinase D2 (Homo sapiens) (UniProt Q9BZL6); assay: Binding affinity to wild-type human partial length PRKD2 (A519 to E838 residues) expressed in Escherichia coli BL21 at 1 uM by Kinomescan method relative to control
Chain of Serine/threonine-protein kinase D2 (Homo sapiens) (Q9BZL6 whole entry, the tested form may be a part): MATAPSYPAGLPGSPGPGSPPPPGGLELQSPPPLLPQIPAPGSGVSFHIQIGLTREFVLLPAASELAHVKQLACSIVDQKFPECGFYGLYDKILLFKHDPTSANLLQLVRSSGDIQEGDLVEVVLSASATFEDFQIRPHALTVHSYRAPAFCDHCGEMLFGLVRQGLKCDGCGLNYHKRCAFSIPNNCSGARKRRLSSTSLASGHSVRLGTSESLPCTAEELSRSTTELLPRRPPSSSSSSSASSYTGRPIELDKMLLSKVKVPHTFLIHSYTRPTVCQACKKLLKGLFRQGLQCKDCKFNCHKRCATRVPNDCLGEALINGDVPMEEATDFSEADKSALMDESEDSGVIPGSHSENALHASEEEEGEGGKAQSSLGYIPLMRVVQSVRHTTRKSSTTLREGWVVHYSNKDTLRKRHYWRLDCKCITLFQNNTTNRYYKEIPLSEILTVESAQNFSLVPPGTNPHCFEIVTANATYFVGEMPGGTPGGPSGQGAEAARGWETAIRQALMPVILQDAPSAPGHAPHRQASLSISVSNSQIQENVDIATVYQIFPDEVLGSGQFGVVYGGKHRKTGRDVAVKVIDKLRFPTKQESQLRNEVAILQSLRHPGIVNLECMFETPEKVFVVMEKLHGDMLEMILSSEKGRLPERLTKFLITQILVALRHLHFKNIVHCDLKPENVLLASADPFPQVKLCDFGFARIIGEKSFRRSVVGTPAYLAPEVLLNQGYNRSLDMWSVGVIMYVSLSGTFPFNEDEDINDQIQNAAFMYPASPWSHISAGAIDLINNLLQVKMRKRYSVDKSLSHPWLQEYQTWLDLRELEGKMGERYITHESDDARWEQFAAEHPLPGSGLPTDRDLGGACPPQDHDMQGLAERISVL

[20] = biological target: Serine/threonine-protein kinase PRP4 homolog (Homo sapiens) (UniProt Q13523); assay: Binding affinity to wild-type human partial length PRP4 (D657 to I1007 residues) expressed in Escherichia coli BL21 at 1 uM by Kinomescan method relative to control
Chain of Serine/threonine-protein kinase PRP4 homolog (Homo sapiens) (Q13523 whole entry, the tested form may be a part): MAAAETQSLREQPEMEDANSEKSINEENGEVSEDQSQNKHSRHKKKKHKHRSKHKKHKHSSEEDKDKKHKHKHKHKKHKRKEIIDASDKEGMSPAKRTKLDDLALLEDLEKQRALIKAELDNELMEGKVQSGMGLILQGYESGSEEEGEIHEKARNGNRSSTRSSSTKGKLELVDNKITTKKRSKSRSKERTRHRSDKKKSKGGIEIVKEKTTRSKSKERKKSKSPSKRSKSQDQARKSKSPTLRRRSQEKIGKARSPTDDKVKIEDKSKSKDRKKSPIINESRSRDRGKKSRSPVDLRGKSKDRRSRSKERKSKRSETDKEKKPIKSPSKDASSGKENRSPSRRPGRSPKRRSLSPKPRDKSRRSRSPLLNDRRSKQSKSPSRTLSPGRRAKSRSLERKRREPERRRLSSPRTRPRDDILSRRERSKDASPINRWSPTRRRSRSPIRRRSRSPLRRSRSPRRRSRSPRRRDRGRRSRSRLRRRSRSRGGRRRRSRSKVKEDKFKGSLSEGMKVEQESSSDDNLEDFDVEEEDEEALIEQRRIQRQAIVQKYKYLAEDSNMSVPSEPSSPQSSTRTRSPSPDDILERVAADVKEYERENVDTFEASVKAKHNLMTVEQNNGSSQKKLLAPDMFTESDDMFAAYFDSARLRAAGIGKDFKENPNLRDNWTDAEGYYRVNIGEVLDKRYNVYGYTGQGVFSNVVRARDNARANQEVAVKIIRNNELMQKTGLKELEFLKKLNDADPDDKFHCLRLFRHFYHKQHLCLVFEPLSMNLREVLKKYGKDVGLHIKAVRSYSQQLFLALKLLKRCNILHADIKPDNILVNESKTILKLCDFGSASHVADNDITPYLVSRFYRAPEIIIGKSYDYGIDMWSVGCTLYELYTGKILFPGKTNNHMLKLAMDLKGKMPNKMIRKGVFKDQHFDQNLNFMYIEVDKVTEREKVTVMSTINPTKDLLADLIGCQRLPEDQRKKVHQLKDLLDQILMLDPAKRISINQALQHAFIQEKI

[21] = tested on: Proto-oncogene tyrosine-protein kinase receptor Ret (Homo sapiens), P07949 [M918T]; assay: Binding affinity to human partial length RET M918T mutant (E713 to D1014 residues) expressed in Escherichia coli BL21 at 1 uM by Kinomescan method relative to control
[22] = biological target: Ribosomal protein S6 kinase alpha-4 (Homo sapiens) (UniProt O75676); assay: Binding affinity to wild-type human partial length C-terminal RPS6KA4 kinase domain 2 (M375 to T705 residues) expressed in HEK293 cells at 1 uM by Kinomescan method relative to control; assay type: cell-based
[23] = biological target: Non-receptor tyrosine-protein kinase TNK1 (Homo sapiens) (UniProt Q13470); assay: Binding affinity to wild-type human full length TNK1 (M1 to P661 residues) expressed in Escherichia coli BL21 at 1 uM by Kinomescan method relative to control; in short: as §1
[24] = biological target: Serine/threonine-protein kinase ULK3 (Homo sapiens) (UniProt Q6PHR2); assay: Binding affinity to wild-type human partial length ULK3 (M1 to Q290 residues) expressed in HEK293 cells at 1 uM by Kinomescan method relative to control; assay type: cell-based
Chain of Serine/threonine-protein kinase ULK3 (Homo sapiens) (Q6PHR2 whole entry, the tested form may be a part): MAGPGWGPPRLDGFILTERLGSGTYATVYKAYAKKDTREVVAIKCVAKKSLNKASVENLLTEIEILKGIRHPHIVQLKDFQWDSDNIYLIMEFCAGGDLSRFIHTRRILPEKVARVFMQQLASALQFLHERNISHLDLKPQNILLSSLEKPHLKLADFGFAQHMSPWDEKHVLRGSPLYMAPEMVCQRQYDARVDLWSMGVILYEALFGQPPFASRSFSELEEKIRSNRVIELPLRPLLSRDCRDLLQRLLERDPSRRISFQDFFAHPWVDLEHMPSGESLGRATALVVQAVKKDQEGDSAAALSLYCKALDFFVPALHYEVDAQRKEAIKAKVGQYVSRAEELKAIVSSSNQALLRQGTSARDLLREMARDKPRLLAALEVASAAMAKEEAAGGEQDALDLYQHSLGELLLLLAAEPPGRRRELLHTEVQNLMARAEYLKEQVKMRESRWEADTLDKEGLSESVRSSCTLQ

[25] = biological target: Serine/threonine-protein kinase WNK3 (Homo sapiens) (UniProt Q9BYP7); assay: Binding affinity to wild-type human partial length WNK3 (M1 to D434 residues) expressed in HEK293 cells at 1 uM by Kinomescan method relative to control; assay type: cell-based

| Compound | Activity [1] | Activity [2] | Activity [3] | Activity [4] | Activity [5] | Activity [6] | Activity [7] | Activity [8] | Activity [9] | Activity [10] | Activity [11] | Activity [12] | Activity [13] | Activity [14] | Activity [15] | Activity [16] | Activity [17] | Activity [18] | Activity [19] | Activity [20] | further results |
| --- | --- | --- | --- | --- | --- | --- | --- | --- | --- | --- | --- | --- | --- | --- | --- | --- | --- | --- | --- | --- | --- |
| CCC(=O)Nc1ccc(C(=O)Nc2ccc(Nc3ncc4c(n3)N(C)c3ccc(C)cc3C(=O)N4C)cc2)cc1 | 67% | 72% | 62% | 99% | 96% | 100% | 86% | 95% | 97% | 99% | 92% | 100% | 74% | 80% | 79% | 100% | 84% | 99% | 98% | 100% | Activity [21]: 71%; Activity [22]: 51%; Activity [23]: 71%; Activity [24]: 77%; Activity [25]: 100% |
| C=CC(=O)Nc1ccc(C(=O)Nc2ccc(Nc3ncc4c(n3)N(C)c3ccc(C)cc3C(=O)N4C)cc2)cc1 | 77% | 90% | 84% | 100% | 94% | 94% | 97% | 100% | 79% | 82% | 100% | 80% | 82% | 87% | 97% | 56% | 97% | 96% | 98% | 99% | Activity [21]: 87%; Activity [22]: 96%; Activity [23]: 89%; Activity [24]: 93%; Activity [25]: 100% |
